Results taken from PubChem BioAssay AID720717 (ICCB-Longwood Screening Facility, Harvard Medical School, 2013).
Several values for one entry are separate records, joined by “and”; a condition that tells them apart may be missing. Equal values may be shown once. Among all 51,000 compounds or so, about 150 (0.29%) were called active. Only a selection was taken, and actives are over-represented in it overall. A number with no mark means an inactive call.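 The calls were made as follows: active = both repeat wells score below -2 in polarization z-score versus plate sample wells, excluding overly bright wells; inactive = the rest.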

system: LANA (ORF73) N-terminal peptide binding to nucleosomes, Human herpesvirus 8; experiment: inhibitors of KSHV LANA-nucleosome binding, primary screen, biochemical, fluorescence polarization, FITC-LANA1-23, chicken nucleosomes (AID 720717); conditions: FITC-LANA1-23 / chicken nucleosome fluorescence polarization; active compounds read low
How it was run: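 Material: Purified chicken nucleosomes with FITC-labelled LANA N-terminal peptide (1-23) | Reagent: 50 nM FITC-LANA1-23 probe | Medium: TEN-BT buffer, pH 7.5 | Times: 10–45 min incubation at room temperature | Detection: Fluorescence polarization | Replication: Duplicates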

SMILES | z-score
CCNC(=O)CC1C(=O)N(c2ccc(OC)cc2)C(=O)N1CCOC (centres undefined) | -0.571
O=C(Nc1ccc(Cl)cc1)c1ncoc1-c1cccs1 | 0.41
O=C(O)c1ccc(Sc2ccccc2C(=O)O)c(C(=O)O)c1 | 0.129
CCNc1nc(N2CCOCC2)c2ccccc2n1 | 1.02
CCOC(=O)c1cc(-c2ccc(C)cc2)n(CCC(=O)Nc2nccs2)c1C | 0.181
CN(Cc1ccccc1)c1ncnc2c1nc1n2CCCCC1 | -0.37
CCOC(=O)NCc1cc(C(=O)O)ccc1O | 0.19
Cc1ccsc1/C=N/c1sc2c(c1C#N)CCCC2 | -0.764
COC(=O)c1ccc(NS(=O)(=O)c2cc(C(=O)OC)n(C)c2)cc1 | -0.537
Cc1cc(N2CCOCC2)nc2ccc(NC(=O)CCC(=O)NC3CCCCC3)cc12 | 0.0965
Cc1ccccc1-c1n[nH]n2c1nc(=O)c1cc(Cl)ccc12 | 0.639
Cc1cc(-c2ccc(S(=O)(=O)NC3CCCc4ccccc43)s2)n[nH]1 (centres undefined) | 0.15
C/C(=N/NC(=O)Cc1cc(=O)[nH][nH]1)c1ccc(Cl)cc1 | -0.559
COc1cc(-c2nc3ccccn3c2NC2CCCC2)ccc1O | -0.532
CCn1cc(S(=O)(=O)Nc2cc(C)on2)cn1 | -2.19 (active)
N/C(=N\O)c1cnn2c(C(F)(F)F)cc(C(F)(F)F)nc12 | -0.264
CCc1ccc(NS(=O)(=O)c2cnn(CC)c2)cc1 | -1.21
CCOC(=O)C(N)Cc1c[nH]c2ccccc12 (centres undefined) | 0.0765
O=C(Nc1ccc(Cl)cc1)Nc1cc(C(=O)NCC2CCCO2)ccc1N1CC2CC(C1)c1cccc(=O)n1C2 (centres undefined) | 0.571
CC(C)NC(=S)N/N=C/c1ccn[nH]1 | 0.944
CN(C)C(CNC(=O)c1cc2ccccc2oc1=O)c1ccco1 (centres undefined) | -0.421
O=c1[nH]ncc2c1[nH]c1ccccc12 | 0.221
CCc1ccc(N2COc3ccc4c(CC)cc(=O)oc4c3C2)cc1 | 0.115
COCCNC(=O)N1c2ccccc2Sc2ccccc21 | 0.827
S=c1[nH]nc(NCCc2ccccc2)s1 | 0.44
C[C@]12CCC(=O)C=C1C=CC1C2CC[C@@]2(C)C1CC[C@@]21CCC(=O)O1 (some centres undefined) | 0.0125 and 0.276

SMILES | z-score
CCN(CC)S(=O)(=O)c1ccc2c(c1)CC(C)N2C(=O)C1CC1 (centres undefined) | 1.02
O=C(CSc1nc2ncccc2o1)NCc1ccco1 | 0.0485
COc1ccc(C(c2nnnn2C(C)(C)C)N2CCN(c3ccccc3)CC2)cc1 (centres undefined) | -0.537
Clc1ccc(C2N=C(c3cnccn3)NN2)cc1 (centres undefined) | -2.98 (active)
CN1C(=O)CC(N2CCN(C/C=C/c3ccccc3)CC2)C1=O (centres undefined) | 0.0475
N/C(=N\OC(=O)Nc1ccccc1)c1ccno1 | -0.0325
O=c1c(-c2cc3ccccc3o2)[n+]([O-])c2ccccc2n1O | -2.61 (active)
CC(=O)O/N=C/c1ccc(N(C)C)cc1 | 0.621
Cc1ccc(Cn2cc(C(=O)Nc3cccnc3)ccc2=O)cc1 | -0.673
O=C(Cc1ccccc1)n1nc(-c2ccco2)nc1NCc1ccccc1 | 0.165
Cc1sc2nc(C)n(NC(N)=O)c(=O)c2c1C | 0.328
O=C(O)C1CCN(Cc2ccc(Cl)cc2)CC1 | -0.653
COc1cccc(N2C(=O)C=CC2=O)c1 | 0.499
O=C1CCCc2nc3nc(-c4ccncc4)nn3cc21 | -0.949
CC(C)(C)C(=O)N(Cc1ccccc1)c1ccccn1 | 0.774
CN1C(C)(C)CC(NC(=O)Nc2ccc(F)cc2)CC1(C)C | 0.033
O=C(Cn1c(=O)oc2ccccc21)NC1CCN(Cc2ccccc2)CC1 | -0.221
CCCn1c(SCC(=O)N2CCCc3ccccc32)nnc1C(C)C | -2.58
Cc1ccc(C(=O)N2CCCN(C)CC2)o1 | -1.2
S=C(NCc1ccco1)Nc1nn(Cc2ccc(Cl)cc2Cl)cc1Cl | 1.51
CCCCn1cc(/C=N/NC(=O)c2cc3cc(OC)ccc3n2C)c2ccccc21 | -0.47
Cc1cccc(-c2cc(C(=O)N3CCN(C(=O)c4ccco4)CC3)c3ccc(Cl)c(C)c3n2)c1 | 0.0795
N/C(=N\OC(=O)CC1CCCCC1)c1ccccc1 | -0.568
COc1ccc(CNC(=O)NC2CCN(S(=O)(=O)c3ccc(OC)cc3)CC2)cc1 | 0.0685
CCS(=O)(=O)N1CCCC(c2nc3c(nnn3Cc3ccc(C)cc3)c(=O)[nH]2)C1 (centres undefined) | -1.1
O=C(OCc1ccccc1Cl)c1cc(=O)[nH]c2ccccc12 | -1.04

SMILES | z-score
Cc1cc(C)nc(-n2nc(C)c3c2N(C)C(=O)CC3c2ccccc2Cl)n1 (centres undefined) | 0.097
Nc1nonc1-n1nnc(C(=O)N=Nc2c(O)[nH]c3ccc(Br)cc23)c1-c1ccccc1 | 0.712
Clc1cccc(Nc2nc3ccccc3c3nncn23)c1 | -0.519
CC[N+](C)(CC)CCC[n+]1c(-c2ccccc2)c2cc(N)ccc2c2ccc(N)cc21 | -3.89 (active) and -3.44 (active)
Cc1cc(NCc2cccnc2)no1 | -0.669
Cn1c(=O)c2c(nc(N3CCNCC3)n2C)n(C)c1=O | 0.302
O=C1C=CC(=O)N1Nc1ccccc1 | 0.669
O=C1NC(c2ccccc2)=NC1(Nc1ccccn1)C(F)(F)F (centres undefined) | 0.245
COC(=O)c1ccccc1NC(=O)C(F)(F)F | -0.55
O=S1(=O)CCC(S(=O)(=O)NC2CCCC2)C1 (centres undefined) | -1.02
CCOC(=O)c1c(NC(=S)N2CCN(C(=O)c3ccco3)CC2)sc2c1CCCCCC2 | 0.494
CCCCC(C)C(N)=O (centres undefined) | -0.323
O=C1NN=C(c2ccccc2)C1CCO (centres undefined) | -0.74
CC(C)(Oc1ccc(Cl)cc1)C(=O)Nc1ccc2oc(-c3cccnc3)nc2c1 | 0.188
COc1ccc2oc(=O)cc(-c3cc4ccccc4o3)c2c1 | -0.251
O=C(O)CN1CC(=O)Nc2ccccc21 | 0.771
COc1ccc(CNC(=O)C(NS(=O)(=O)c2cccc3nsnc23)C(C)C)cc1 (centres undefined) | -1.48
COc1cccc(NC(=O)c2nn(C)c3c2COc2ccccc2-3)c1 | -1.79
Cc1nnc(NC2CC2)c2c1nnn2Cc1ccc(F)cc1 | 0.653
S=C(Cc1ccccc1)N1CCCCC1 | 0.211
COc1ccc(N(C)S(=O)(=O)c2ccc3c(c2)CC(C)N3C(=O)C2CC2)c(OC)c1 (centres undefined) | -0.361
CC(Oc1ccccc1)c1ccnc2ncnn12 (centres undefined) | 1.01
C=CCNc1nc(N)sc1C#N | 0.79
O=C(COc1ccccc1)n1c(=O)oc2ccccc21 | -1.36
CCCCCn1c(=O)[nH]c2cc(C(=O)Nc3cc(OC)c(OC)c(OC)c3)ccc2c1=O | -0.668
Nc1c2c3c(sc2nc(=O)n1Cc1ccco1)CCC3 | 0.229

SMILES | z-score
Cc1sc(-c2cccs2)nc1O | -0.538
CN(C)/C=C/c1nc(C(F)(F)F)c(C#N)s1 | 5.21
Cc1ccccc1NC(=O)N1CC(C)CC(C)C1 (centres undefined) | -0.339
Cc1ccc(-n2nc(C)c(C(=O)O)n2)cc1 | -0.785
CCc1ccc2[nH]c(=O)c(CN(Cc3ccco3)C(=O)c3ccccc3)cc2c1 | 0.0145
COc1cccc(/C=N/NC(=O)c2cccc(C)c2)c1O | -0.518
CCN(CC)C(=O)Cc1c(C(=O)O)[nH]c2ccc(Cl)cc12 | 0.22
CC1=CCCC(C)(C)C1/C=C/C(C)=N/O (centres undefined) | -1.1
Cc1cccc(C)c1N1CCN(S(=O)(=O)N2CCCCC2)CC1 | -1.66
Cc1cccc(-n2nc(C)c3c(C)cc(=O)oc32)c1 | 0.165
Cc1cc(N2CC(C)CC(C)C2)nc2ccc(NC(=O)CCC(=O)NCc3ccco3)cc12 (centres undefined) | -1.27
Cc1c(NC(=O)c2ccc3c(c2)C(=O)N(C)C3=O)cccc1C(=O)O | -0.278
O=c1[nH]cc(S(=O)(=O)N2CCc3ccccc32)c(=O)[nH]1 | -0.177
Cc1nc(CC(=O)Nc2cccc(Cl)c2)cs1 | -0.419
C=C(C)Cn1nc(C)c(-c2cc(C(=O)O)[nH]n2)c1C | -0.083
O=C1CCC(=O)N1C(c1ccccc1)c1ccccc1 | -0.605
Nc1nc(SC23CC4CC(CC(C4)C2)C3)ns1 | -1.08
CCc1cccc2c(C=C(C#N)C#N)cn(CC(=O)NC3CCCC3)c12 | 0.0985
Cc1ccc(-c2nc3ccccc3[nH]2)cc1NC(=O)C(C)C | -0.762
O=C(NCc1ccncc1)C1CCN(C(=O)c2cccc(Cl)c2)CC1 | 0.832
O=S(=O)(c1cnc[nH]1)N1CCN(Cc2ccccc2)CC1 | -0.596
O=C1C2C3C=CC(C3)C2C(=O)N1C1CC2CCC1C2 (centres undefined) | -0.407
COc1ccc(Cn2ccc3nc4ccn(Cc5ccc(OC)cc5)c(=O)c4cc3c2=O)cc1 | 0.327
CN(C)CCC(O)c1cc(Cl)sc1Cl (centres undefined) | 0.472
O=C(NC1CCCC1)c1[nH]nc2c1CCc1ccccc1-2 | 0.227
CN(C)CCNC(=O)c1ccc(/C=C2\SC(=S)N(C)C2=O)cc1 | 1.24
